Where no end group is shown, it is not given here. [ ]: non-standard residue; d: D form.
Molecular target: T1, sPLA2-IIA-integrin αvβ3 interaction (Homo sapiens, UniProt P14555)
T1 sequence (P14555 21-144): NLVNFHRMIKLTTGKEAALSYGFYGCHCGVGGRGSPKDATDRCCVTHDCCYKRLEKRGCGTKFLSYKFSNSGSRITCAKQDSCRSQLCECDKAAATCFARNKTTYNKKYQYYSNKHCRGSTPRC
Assay: cell adhesion inhibition assay: αvβ3-K562 cells on immobilized sPLA2-IIA
Type: cell-based
Conditions: for inhibition of the sPLA2-IIA-integrin interaction (in words): αvβ3-K562 cell adhesion to immobilized sPLA2-IIA; for Max. Inhibition / IC50: αvβ3-K562 cells, immobilized sPLA2-IIA, means ± S.E. (n=3); for Max. Inhibition: adhesion without inhibitors as 100%, adhesion to BSA only as 0%; for IC50: compounds 10 to 500 μM, 30 min, cells 1 h at 37 °C
Outline: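 Wells coated with sPLA2-IIA and blocked with BSA, then preincubated 30 min with test compound (10 to 500 μM). K562 erythroleukemia cells transfected to overexpress integrin αvβ3 were added for 1 h at 37 °C. Bound cells were quantified by phosphatase assay. IC50 and maximum inhibition came from dose-response data, with no-inhibitor adhesion as 100% and BSA-only as 0%. n=3.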

Compound: Cc1nc(NC(=O)c2ccccc2)sc1-c1cc(C(=O)O)[nH]n1 [Cmpd8-1, R-OH]
- inhibition of the sPLA2-IIA-integrin interaction (in words): not inhibitory
- Max. Inhibition: N/A (N/A, “not active’ (<30% inhibition))

Compound: Cc1nc(NC(=O)c2ccccc2)sc1-c1cc(C(=O)N[C@@H](C)C(=O)O)[nH]n1 [Cmpd8-2, R-Ala]
- Max. Inhibition: N/A (N/A, “not active’ (<30% inhibition))

Compound: Cc1nc(NC(=O)c2ccccc2)sc1-c1cc(C(=O)NCC(=O)O)[nH]n1 [Cmpd21-1, R-Gly]
- inhibition of the sPLA2-IIA-integrin interaction (in words): active

Compound: Ala-Trp-Asp*-Ile [Cmpd8-5]
- inhibition of the sPLA2-IIA-integrin interaction (in words): not inhibitory
- Max. Inhibition: N/A (N/A, “not active’ (<30% inhibition))

Compound: Gly-Arg*-Gly-Asp*-Asp*-Asp* [Cmpd21-6]
- inhibition of the sPLA2-IIA-integrin interaction (in words): not inhibitory
- Max. Inhibition: N/A (N/A, “not active’ (<30% inhibition))

Compound: R-Ala-Trp-Asp*-Ile (AW[dD]I-NH2; not fully specified (N-terminus)) [Cmpd8]
- IC50: 20 ± 1.3 µM

Compound: R-Gly-Arg*-Gly-Asp* (G[dR]G[dD]-NH2; not fully specified (N-terminus)) [Cmpd21-4]
- IC50: 155 ± 3.8 µM

Compound: R-Gly-Arg*-Gly-Asp*-Asp*-Asp* (G[dR]G[dD][dD][dD]-NH2; not fully specified (N-terminus)) [Cmpd21]
- IC50: 71 ± 18 µM

— paper PMC4570851 (Bioorganic & medicinal chemistry letters, 2012)
